# Bioassay records deposited in PubChem BioAssay by several laboratories.
# Sampled rows, rich in hits. Any-hit rate of the full collection: about 1.4%.
# H9c2 TAG inh – inhibitors of triacylglycerol accumulation, primary screen, cell-based, uHTS, fluorescence, H9c2 | H9c2 cells, Nile Red lipid (TAG) fluorescence; cells loaded with 200 µM oleic acid | inhibition, % at 12.5 µM | 230,000 compounds, 0.66% hits;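 active = pattern-corrected inhibition of lipid staining of at least 50% with the nuclear-stain viability signal not falling by more than 50%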;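 also: 0% = DMSO wells and 100% = triacsin C control wells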
# DDE Tn7 FP inh – inhibitors of Tn7 peptide binding to fibrin DD(E), primary screen, biochemical, fluorescence polarization, human fibrin, Tn7 probe. FP displacement of FITC-Tn7 peptide from fibrin DD(E); 0% = median of compound wells per plate. 370,000 compounds, 0.13% hits. Fibrinogen beta chain (Homo sapiens), P02675. inhibition, % at 8.3 µM;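 active = inhibition above the mean of compounds falling within the control limits plus 3 SD of them, cut at about 14% in these data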;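 also: 0% = plate median of compound wells and 100% = 10 µM Aha-Tn7 peptide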
# Target sequence (P02675 whole entry, looked up): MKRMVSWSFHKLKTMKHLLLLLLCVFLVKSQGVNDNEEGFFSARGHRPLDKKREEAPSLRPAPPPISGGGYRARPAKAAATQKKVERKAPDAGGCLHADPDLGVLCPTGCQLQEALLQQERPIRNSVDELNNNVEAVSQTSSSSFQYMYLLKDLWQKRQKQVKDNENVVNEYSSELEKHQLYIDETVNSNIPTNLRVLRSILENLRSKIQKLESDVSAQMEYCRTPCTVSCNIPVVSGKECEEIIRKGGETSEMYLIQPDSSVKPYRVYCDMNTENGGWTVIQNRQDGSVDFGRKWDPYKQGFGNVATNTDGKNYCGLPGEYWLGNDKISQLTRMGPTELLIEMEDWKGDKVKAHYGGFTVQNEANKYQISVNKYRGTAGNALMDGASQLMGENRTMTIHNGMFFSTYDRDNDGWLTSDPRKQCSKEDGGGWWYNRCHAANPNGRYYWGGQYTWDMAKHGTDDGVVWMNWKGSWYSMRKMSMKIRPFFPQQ
#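 Also added: labelled Tn7 tracer, 0.1 µM; Assay system: human fibrin DD(E) protein; Amount: 2 µM fibrin DD(E); Schedule: 10 min compound pre-incubation, 3 h probe incubation at room temperature; Repeats: one replicate per compound; Read-out basis: percent inhibition; Measured by: fluorescence polarization of the labelled Tn7 tracer.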
# Tn6 DDE FP – inhibitors of Tn6 peptide binding to fibrin DD(E), primary screen, biochemical, fluorescence polarization, human fibrin, Tn6 probe; Fibrin DD(E) TRITC-Tn6 fluorescence polarization displacement; inhibition, % at 8.3 µM; 370,000 compounds, 0.21% hits; AID 720509, 2013;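 active = inhibition above a per-campaign cutoff: mean of compounds within control limits plus 3 SD, cut at about 15% in these data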;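 also: 0% = median of all compound wells on the plate and 100% = blocking peptide control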
# Cardio protect – cardioprotection against H2O2-induced cell death, primary screen, uHTS, H9c2 cells, ATPLite luminescence. H9c2 cardiomyocytes, H2O2 injury protection, 2 h. protection from H2O2 cell death, % at 20 µM. 360,000 compounds, 0.63% hits. AID 588492, 2011;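 active = compounds giving at least 50% protection of heart cells from peroxide-induced death in the single-dose screen, raw or plate-pattern-corrected value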;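 also: 0% = DMSO wells with peroxide and 100% = DMSO wells without peroxide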
# MT1-MMP act inh – blockers of MT1-MMP proenzyme processing, primary screen, HT1080 RFP-PRO-GFP cells, GFP/RFP fluorescence; Matrix metalloproteinase-14 (Homo sapiens), P50281; GFP/RFP ratio fluorescence, overnight; percent of plate control window, DMSO zero; GFP/RFP ratio change, % at 20 µM; 360,000 compounds, 0.061% hits;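 active = GFP/RFP ratio change of at least 30% with cell ATP level not reduced by more than half and red fluorescence within 50% of control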
#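 Material: RFP-PRO-GFP reporter HT1080 cells. Dosing: single-point 20 µM compound, 1% DMSO. Controls: DMSO and RFP-L50D-GFP cell wells. Timing: cells overnight before dosing, compound overnight, 37 °C, 5% CO2. Measure: GFP/RFP fluorescence ratio.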
# DAGLB inh – DAGLB lipase inhibitors, primary screen, biochemical, fluorescence, HTS; Diacylglycerol lipase-beta (Homo sapiens), Q8NCG7; inhibition, % at 5.17 µM; HEK293T DAGLB membrane lysate, EnzChek fluorogenic substrate; 340,000 compounds, 0.059% hits; in the data active = inhibition above about 34%;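 also: 0% = enzyme with vehicle and 100% = wells lacking enzyme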
# Starred values were filed as active, the others as inactive; i = inactive; x = not tested or not shown; + = active, no number; ! = not active in a repeat.
SMILES,H9c2 TAG inh,DDE Tn7 FP inh,Tn6 DDE FP,Cardio protect,MT1-MMP act inh,DAGLB inh
O=C(NNC(=S)NC(=O)c1cccc([N+](=O)[O-])c1)c1ccc(Br)cc1,x,-4.6,-5.9,55.8*,4.2,-1.1
O=c1[nH]cnc2sc3c(c12)CCC3,-2.8,0.3,-4.0,59.8*,-7.2,-3.9
COC(=O)c1ccc(C(C(=O)NCc2ccccc2)N(Cc2cccs2)C(=O)c2cnccn2)cc1 (centres undefined),x,-1.1,-3.8,76.3*,4.3,2.4
Cn1c(=O)c2c(nc(CN3CCN(C(=O)c4ccco4)CC3)n2CCc2ccccc2)n(C)c1=O,x,-2.1,8.3,2.7,-2.4,2.0
CC[C@H](CCCc1ccccc1OC)CCS(=O)(=O)N(C)C,x,6.6,2.6,x,x,x
COc1ccc(-c2cc(C(=O)NNC3=NCCC3)c3c(C)nn(-c4ccccc4)c3n2)cc1,25.0,8.9,-2.2,83.6*,4.1,-1.0
COc1cccc(Nc2nc3ccccc3n3cnnc23)c1,16.4,-4.5,-9.2,86.4*,2.1,-1.4
CC(=O)Nc1cc(-c2ccccc2)cn2c(-c3cccc(C(C)=O)c3)cnc12,2.4,0.3,2.5,51.4*,-4.0,x
COc1ccc(S(=O)(=O)N2Cc3ccccc3CC2C(=O)Nc2ccc(O)cc2)cc1OC (centres undefined),-4.6,0.2,-2.9,58.5*,0.7,2.6
O=C(CSc1nc2ccccc2c(=O)[nH]1)c1ccccc1,x,-6.5,-1.5,50.7*,3.3,-2.8
CCOC(=O)c1c2ccc(OCC(=O)N/N=C/c3ccc(C)cc3)cc2n2ccccc12,9.3,-2.3,-3.0,54.4*,-6.7,-2.8
C=C1CCC2C(C)(C)CCC[C@]2(C)[C@H]1CC1=C(O)C(=O)C(CO)=CC1=O (some centres undefined),x,5.9,-5.0,x,x,x
Cc1ccc(-n2cc(-c3ccccc3)c3c(N4CCOCC4)ncnc32)cc1,11.3,2.9,-5.1,57.0*,-17.7,-6.9
O=c1cc(COc2ncnc3c(Cl)cc(Cl)cc23)nc2sccn12,2.9,3.0,-14.3,54.6*,-7.0,-1.7
O=C(Nc1ccc(F)cc1)OCCCN1C(=O)CCC12CCCCC2,x,6.8,3.3,x,x,x
CCCCCn1nnnc1C1(C)CCSCC(=O)N1Cc1ccco1 (centres undefined),x,2.3,-3.1,x,x,x
CCCN(CCC)CCNC(=O)c1cc2c(-c3ccc(Cl)cc3)nn(C)c2s1,x,-5.7,-1.0,-15.9,1.0,-2.1
CCOC(=O)C1=C(C)NC(C)=C(C(=O)OCC)C1C(=O)OCC(=O)NC(C)C,8.7,-3.2,-1.2,57.1*!,-1.5,2.8
C=CCNc1nc(-c2ccccn2)nnc1-c1ccccc1,-93.8,-1.6,2.5,73.0*,3.5,0.9
CCCCNC(=O)C[C@H]1C(=O)N(Cc2ccc(OC)cc2)C2=CCCCC[C@@]21C(=O)OC,x,-4.5,-0.2,x,x,x
O=C(OCc1cn(Cc2ccc(F)cc2)nn1)N1CCCC1,x,-1.1,-4.9,x,x,x
CCCCc1cc(=O)oc2c(CN3CCCC3)c(O)ccc12,x,4.1,-5.6,1.6,0.0,-0.9
Cc1ccc(-c2nnn(CC(=O)Nc3ccc(S(=O)(=O)N4CCC(C)CC4)cc3)n2)cc1,x,7.8,-2.7,-1.9,5.3,-7.4
O=C(CCCN1C(=O)c2cccc3cccc(c23)C1=O)N1CCN(c2ccccc2)CC1,x,5.1,-2.7,4.7,-2.5,3.6
CC(=O)n1cc([C@@H]2C=C(C(=O)N3CCN(C)CC3)O[C@H](OCc3ccc(CO)cc3)C2)c2ccccc21,6.1,4.2,3.1,5.0,-9.2,1.0
SMILES,H9c2 TAG inh,DDE Tn7 FP inh,Tn6 DDE FP,Cardio protect,MT1-MMP act inh,DAGLB inh
COc1ccc(C(=O)Nc2cccc(/C(C)=N/NC(=O)c3ccc([N+](=O)[O-])c(C)c3)c2)cc1OC,8.8,-2.2,3.7,94.8*,-1.3,-6.8
Cc1cc(C)cc(OCC(=O)Nc2cccc(-c3nnc(-c4ccco4)o3)c2)c1,x,3.1,-3.8,54.5*,0.8,1.3
COc1ccc(/C=N\NC(=O)c2ccccc2)cc1COc1ccccc1,24.5,1.1,-6.7,10.4,2.8,-1.3
Cn1c(=O)cc(OCC(=O)NCCCN2CCN(c3ccccc3F)CC2)c2ccccc21,x,0.3,-3.9,18.9,1.5,-8.4
CCN(CC)c1ccc(N=Cc2ccccc2[N+](=O)[O-])cc1,x,0.4,7.1,-13.8,52.4*,12.1
COc1cccc(/C=N/NC(=O)CNC(=O)c2ccncc2)c1O,x,-1.0,-6.6,59.9*,1.5,-1.7
CC(=O)CC(=O)O[C@@H]1C=C[C@H](NC(=O)OC(C)(C)C)C1,x,3.1,0.4,x,x,x
CC(C)n1cnc2c(N(C)c3ccccc3)nc(N(CCN(C)C)Cc3ccccc3)nc21,51.6*,2.7,7.2,-6.2,-1.6,-5.3
Nc1cccc(C(=O)OCC(=O)Nc2cccc3c2C(=O)c2ccccc2C3=O)c1,23.3,-1.1,0.8,6.7,-11.0,-3.0
C=C1[C@@H](C)CN[C@@H]1CCO,x,-1.5,10.1,x,x,x
COc1cccc(/C=N/NC(=O)C(=O)NCc2cccnc2)c1OC,11.0,1.6,2.3,13.2,0.9,2.1
CC(C)(C)OC(=O)N1c2ccccc2[C@]2(N3CCCC3)C[C@H](C(=O)O)N(C(=O)OC(C)(C)C)[C@H]12,x,-2.9,-3.5,x,x,x
Oc1[nH]c2ccccc2c1N=Nc1nc(Nc2ccccc2)nc(N2CCOCC2)n1,131.2,-2.5,-4.9,28.5,6.5,0.6
CS(=O)(=O)Nc1cccc(NC(=O)c2cccc3c(-c4cccc(C(N)=O)c4)coc23)c1,-12.9,12.1,0.3,53.7*,-6.0,x
CN1CCN(c2cc(N3CCN(C(=O)c4ccco4)CC3)c3c4c(onc24)-c2ccccc2C3=O)CC1,x,x,x,14.9,-3.4,10.4
COC(=O)c1cccc(S(=O)(=O)N(Cc2ccco2)Cc2cc3cc(OC)ccc3[nH]c2=O)c1,12.9,0.7,6.3,78.5*,-7.9,1.9
O=C(Nc1nccs1)c1ccc(-c2ccc(Cl)cc2Cl)o1,x,1.2,-7.8,-2.8,5.9,-1.3
COC(=O)[C@]12C[C@H](CC(=O)NCc3ccc(OC)c(OC)c3)C(=O)N(Cc3ccco3)C1=C[C@H](COCc1ccccc1)O[C@@H]2C,x,7.6,-2.6,x,x,x
